For 13 compounds, Activity and Ratio results are on record in ChEMBL document CHEMBL1153232, “Synthesis and screening of a CaaL peptide library versus FTase reveals a surprising number of substrates” (Bioorg Med Chem Lett, 2010).

Experiment [1] addresses Protein farnesyltransferase subunit beta (Homo sapiens) (UniProt P49356). In words: Substrate activity for FTase assessed as increase in fluorescence by spectrofluorimetry in presence of farnesyl diphosphate relative to DnGCVLS. Also noted: concentration or dose not given beside the values.
The target is the same in experiment [2]. Nature of the experiment: Activity at FTase assessed as formation of farnesylated peptide after 60 mins by HPLC. A digest of the protocol:
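Peptide (3 μM) with 9 μM FPP and recombinant mammalian FTase (0.05 μM), incubated 60 min. HPLC scored conversion to farnesylated peptide: complete; nearly complete; 25% to 50%; less than 25%; no product.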

Experiment [3] shares this target. In words: Ratio of kcat to km for FTase in presence of farnesyl diphosphate. The essentials: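 Steady-state kinetics at saturating FPP (10 μM), 0.2-10 μM dansyl peptide, 20-100 nM FTase (at least 5-fold below peptide). Buffer: 50 mM HEPPSO pH 7.8, 5 mM TCEP, 5 mM MgCl2, 25 °C. Peptide preincubated 20 min in buffer, then FTase and FPP added. Fluorescence (ex 340, em 520 nm) followed over time and converted to kcat/KM.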

Calls of active or inactive are those of the source. The rule behind the calls is not given here. Peptide text beside a SMILES is read from it. * marks the point of attachment. Dansyl = CN(C)c1cccc2c(S(=O)(=O)*)cccc12

Sequence of Protein farnesyltransferase subunit beta (Homo sapiens) (P49356 whole entry): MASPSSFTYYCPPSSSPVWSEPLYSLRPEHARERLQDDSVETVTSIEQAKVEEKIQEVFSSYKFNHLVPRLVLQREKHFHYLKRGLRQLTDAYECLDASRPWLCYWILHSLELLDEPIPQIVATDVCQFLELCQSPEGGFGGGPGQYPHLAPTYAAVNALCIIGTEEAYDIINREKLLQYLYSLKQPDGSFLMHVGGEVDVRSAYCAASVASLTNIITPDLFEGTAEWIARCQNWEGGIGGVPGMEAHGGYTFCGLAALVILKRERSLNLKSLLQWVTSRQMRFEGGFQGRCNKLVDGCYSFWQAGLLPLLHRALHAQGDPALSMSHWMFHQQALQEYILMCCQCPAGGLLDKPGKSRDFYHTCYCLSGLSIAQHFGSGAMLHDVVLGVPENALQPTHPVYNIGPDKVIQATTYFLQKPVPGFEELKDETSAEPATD

Consider `CC[C@H](C)[C@H](NC(=O)[C@@H](NC(=O)[C@H](CS)NC(=O)CNS(=O)(=O)c1cccc2c(N(C)C)cccc12)[C@@H](C)O)C(=O)N[C@@H](CC(C)C)C(=O)O` (Dansyl-GCTIL-OH), for which the Activity in experiment [1] came to 45%. The result in experiment [2] was Active. Also, the Ratio in experiment [3] turned out to be 33 mM⁻¹ s⁻¹.
For `CC[C@H](C)[C@H](NC(=O)[C@H](CC(N)=O)NC(=O)[C@H](CS)NC(=O)CNS(=O)(=O)c1cccc2c(N(C)C)cccc12)C(=O)N[C@@H](CC(C)C)C(=O)O` (Dansyl-GCNIL-OH), in that order: 22%, “Active” and 12 mM⁻¹ s⁻¹.
For the compound `CC[C@H](C)[C@H](NC(=O)[C@H](CS)NC(=O)[C@H](CS)NC(=O)CNS(=O)(=O)c1cccc2c(N(C)C)cccc12)C(=O)N[C@@H](CC(C)C)C(=O)O` (Dansyl-GCCIL-OH), the Activity in experiment [1] amounted to 61%. Besides, the result in experiment [2] was Active. The Ratio in experiment [3] is 23 mM⁻¹ s⁻¹.
Regarding `CSCC[C@H](NC(=O)[C@H](CC(C)C)NC(=O)[C@H](CS)NC(=O)CNS(=O)(=O)c1cccc2c(N(C)C)cccc12)C(=O)N[C@@H](CC(C)C)C(=O)O` (Dansyl-GCLML-OH), the Activity in experiment [1] is 9%. For the same compound, the result in experiment [2] was Active. Further, the Ratio in experiment [3] came out at 8.1 mM⁻¹ s⁻¹.
Take `CC[C@H](C)[C@H](NC(=O)[C@H](CO)NC(=O)[C@H](CS)NC(=O)CNS(=O)(=O)c1cccc2c(N(C)C)cccc12)C(=O)N[C@@H](CC(C)C)C(=O)O` (Dansyl-GCSIL-OH): the Activity in experiment [1] is 18%. Moreover, the outcome in experiment [2] was Active. Besides, in experiment [3], the Ratio came to 5 mM⁻¹ s⁻¹.
For the compound `CC[C@H](C)[C@H](NC(=O)[C@H](C)NC(=O)[C@H](CS)NC(=O)CNS(=O)(=O)c1cccc2c(N(C)C)cccc12)C(=O)N[C@@H](CC(C)C)C(=O)O` (Dansyl-GCAIL-OH), in experiment [1], the Activity stood at 71%. The outcome in experiment [2] was Active. For the same compound, the Ratio in experiment [3] turned out to be 27 mM⁻¹ s⁻¹.
Regarding `CC[C@H](C)[C@H](NC(=O)[C@H](CS)NC(=O)CNS(=O)(=O)c1cccc2c(N(C)C)cccc12)C(=O)N[C@H](C(=O)N[C@@H](CC(C)C)C(=O)O)[C@@H](C)CC` (Dansyl-GCIIL-OH), the Activity in experiment [1] stood at 101%. Besides, the outcome in experiment [2] was Active. The Ratio in experiment [3] was 43 mM⁻¹ s⁻¹.
Consider `CC[C@H](C)[C@H](NC(=O)[C@@H](NC(=O)[C@H](CS)NC(=O)CNS(=O)(=O)c1cccc2c(N(C)C)cccc12)C(C)C)C(=O)N[C@@H](CC(C)C)C(=O)O` (Dansyl-GCVIL-OH), for which the Activity in experiment [1] was found to be 52%. Also, the result in experiment [2] was Active. For the same compound, in experiment [3], the Ratio came out at 47 mM⁻¹ s⁻¹.
Take `CC(C)C[C@H](NC(=O)[C@H](CCC(N)=O)NC(=O)CNC(=O)[C@H](CS)NC(=O)CNS(=O)(=O)c1cccc2c(N(C)C)cccc12)C(=O)O` (Dansyl-GCGQL-OH): in experiment [1], the Activity was found to be 0%. Besides, in experiment [2], the result was inactive.
For the compound `CC(C)C[C@H](NC(=O)[C@H](C)NC(=O)[C@H](Cc1cnc[nH]1)NC(=O)[C@H](CS)NC(=O)CNS(=O)(=O)c1cccc2c(N(C)C)cccc12)C(=O)O` (Dansyl-GCHAL-OH), the Activity in experiment [1] came to 0%. Also, the result in experiment [2] was inactive.
As for `CC[C@H](C)[C@H](NC(=O)[C@H](CS)NC(=O)CNS(=O)(=O)c1cccc2c(N(C)C)cccc12)C(=O)N[C@@H](CC(C)C)C(=O)N[C@@H](CC(C)C)C(=O)O` (Dansyl-GCILL-OH), the Activity in experiment [1] amounted to 15%. In addition, the result in experiment [2] was Active. Also, the Ratio in experiment [3] turned out to be 8 mM⁻¹ s⁻¹.
Turning to `CC(C)C[C@H](NC(=O)CNC(=O)[C@H](CC(C)C)NC(=O)[C@H](CS)NC(=O)CNS(=O)(=O)c1cccc2c(N(C)C)cccc12)C(=O)O` (Dansyl-GCLGL-OH), the Activity in experiment [1] came out at 0%. In addition, the outcome in experiment [2] was inactive.
Turning to `CC(C)C[C@H](NC(=O)[C@@H](NC(=O)[C@H](CS)NC(=O)[C@H](CS)NC(=O)CNS(=O)(=O)c1cccc2c(N(C)C)cccc12)C(C)C)C(=O)O` (Dansyl-GCCVL-OH), the Activity in experiment [1] turned out to be 11%. Also, in experiment [2], the result was Active. Moreover, in experiment [3], the Ratio stood at 7 mM⁻¹ s⁻¹.
